Rows were chosen to be rich in hits. Some 4.9% of all compounds tested hit in one or more screens of this group.
APP 5'UTR act – APP 5'UTR luciferase reporter activation; hit rate 1% among 190,000; AID 1276; SH-SY5Y APP 5'UTR luciferase reporter, luminescence; zero percent = DMSO vehicle wells; activation, % at 2 µM;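 active = activation above a set limit, based on mean plus 3 SD of controls, cut at about 140% in these data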
STAT1 blocker – reduces IFN-gamma driven STAT1 reporter signal | NIH 3T3 STAT1-luciferase reporter, luminescence | inhibition, % at 5.5 µM | hit rate 0.35% among 200,000 | AID 920;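 active = inhibition above a set limit, the mean inhibition across all tested compounds plus 3 SD, cut at about 34% in these data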
STAT1 activator – increases IFN-gamma driven STAT1 reporter signal; NIH 3T3 STAT1-luciferase reporter, luminescence; 100% = IFN-gamma alone, no compound; activation (% of control), % at 5.5 µM; hit rate 2.6% among 200,000; AID 932;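 active = activation above the screen-wide mean activation plus 3 SD, cut at about 130% in these data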
STAT3 inh – inhibitors of IL-6 induced STAT3 signaling; inhibition, % at 5.5 µM; U3A cells, IL-6 STAT3-luciferase reporter, luminescence; host cell line lacks STAT1; hit rate 0.89% among 190,000; AID 862;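 active = inhibition above the mean inhibition across all screened compounds plus 3 SD, cut at about 44% in these data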
NF-kB expr up – NF-kB expression increase, human neuronal cells; NF-kB reporter expression; active compounds read high; fold change at 12.5 µM; hit rate 1.6% among 190,000; in the data active = fold change above about 3.3
STAT3 activator – STAT3 signaling activation; U3A cells, IL-6 STAT3-luciferase reporter, luminescence; 100% = signal with IL-6 EC80 alone; hit rate 0.91% among 190,000; activation (% of control), % at 5.6 µM;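 active = activation above the screen-wide mean of compound activation plus 3 SD, cut at about 130% in these data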
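System – human U3A cells carrying STAT3-luciferase construct · Probe or stimulus – Interleukin-6, 33 ng/mL · Schedule – compound 1 h, then IL-6 6 h at 37 °C · Signal – luminescence from STAT3-driven luciferase reporter · Evaluation – percent of IL-6-only median luminescence · Benchmarks – IL-6-only high control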
Hits are given with their value; - = inactive; . = not tested or not shown.

SMILES | APP 5'UTR act | STAT1 blocker | STAT1 activator | STAT3 inh | NF-kB expr up | STAT3 activator
CC(=O)c1sc(N/N=C\c2ccccc2O)nc1C | - | - | - | - | 5.88 | -
Cc1cc(=O)oc2cc(OCC(=O)N3CCN(C(=O)c4ccco4)CC3)ccc12 | - | - | - | - | - | -
CN(C(=O)c1ccco1)c1nnc(C23CC4CC(CC(C4)C2)C3)s1 | - | - | 140 | - | - | 133
COc1ccc(-n2nc([N+](=O)[O-])c(=NCc3ccco3)n2O)cc1 | - | - | 143 | - | - | -
O=C(CCn1c(=O)[nH]c2ccsc2c1=O)NCc1ccc(F)cc1 | - | - | - | - | - | -
Cc1nc2c(Cl)cccc2[nH]1 | . | - | - | - | - | 133
CCOC(=O)c1ccc2nc3c(cc2c1)CCS3 | - | - | 135 | - | - | -
N=C1C(c2nc3ccccc3s2)=C(O)CN1C1CCCCC1 | - | - | 147 | - | - | -
COc1ccc(N=Cc2oc3ccc4ccccc4c3c2O)cc1 | - | - | - | - | - | 134.2
O=C1CC(=O)N2N=C(c3ccc([N+](=O)[O-])cc3)SC2=N1 | - | - | - | - | - | -
CCOC(=O)C1=C(C)N(CCCC(=O)NCc2ccc3c(c2)OCO3)C(=O)NC1c1ccc(Br)cc1 (stereo not given) | - | - | - | - | - | -
Cc1nc(-c2ccccc2)sc1-c1ccnn1C | 141 | - | 141 | - | 6.4 | -
O=C(NNS(=O)(=O)c1ccccc1[N+](=O)[O-])c1cccc([N+](=O)[O-])c1 | - | - | - | - | - | -
CN(C)CC(O)CN1C(=O)N(CN2C(=O)N(CC(O)CN(C)C)C(=O)C2(C)C)C(C)(C)C1=O (stereo not given) | - | - | - | - | - | -
O=C1c2ccccc2-c2nc3ccccc3nc21 | - | - | 132.1 | - | - | -
Cc1ccccc1NC(=O)Nc1ccccc1Br | - | - | - | - | - | -
O=C(NCc1ccc(-c2nc3ccccc3s2)cc1)c1ccc(Br)o1 | - | - | 137.0 | - | - | -
Cc1onc(-c2c(F)cccc2Cl)c1C(=O)OCn1nnc2ccccc2c1=O | - | - | - | - | 5.56 | -
COC(=O)c1ccc(COc2cc([N+](=O)[O-])cc3cccnc23)o1 | - | - | - | - | - | -
CCCOc1ccc2cc(-c3ccccn3)c(=O)oc2c1 | - | 39.0 | - | 98.5 | - | -
Cc1cc(C)c(S(=O)(=O)/N=C2/C=C(Sc3ncn[nH]3)C(=O)c3ccccc32)cc1C | - | - | - | - | - | 143
Fc1ccc(CCNC(=S)Nc2ccc(F)c(Cl)c2)cc1 | - | - | - | - | - | -
O=S1(=O)C=C(Sc2nc3ccccc3s2)c2ccccc21 | - | - | - | - | - | 134
COc1ccc2occ(C(=O)c3ccccc3)c2c1 | - | - | 135.3 | - | - | -
COc1ccc(/C=C/C(=O)Nc2ccccc2C(=O)O)cc1 | 152 | 39 | - | 51 | - | -
SMILES | APP 5'UTR act | STAT1 blocker | STAT1 activator | STAT3 inh | NF-kB expr up | STAT3 activator
Cc1ccc(S(=O)(=O)Nc2cccc(Cl)c2)cc1NC(=O)c1cccnc1 | - | - | - | - | - | -
CCOc1ccc2nc(NC(=O)c3cnccn3)sc2c1 | - | - | 138.2 | - | - | -
CCOC(=O)CNC(=O)c1sc(NC(=O)c2ccccc2F)nc1C | - | - | 129 | - | - | -
CCOc1cc(/C=N/NC(=O)CN2CCCCC2)ccc1OCc1cccc(Cl)c1 | - | - | - | - | - | -
O=C(CNC(=O)c1cccs1)OCC(=O)c1ccc(Cl)cc1 | - | - | - | - | - | -
c1ccc(-c2noc(-c3cccc4ccccc34)n2)nc1 | - | - | - | - | - | -
Cc1ccc(OC(=O)COc2ccccc2)c(-n2nc3ccccc3n2)c1 | - | - | - | - | 4.8 | -
COc1ccc2oc(C(=O)OCc3c(C)noc3C)c(C)c2c1 | - | - | - | - | - | -
COc1ccc(-c2cc3nc(C)cc(C)n3n2)cc1 | - | - | 135 | - | 3.6 | 156
CCc1ccc(-c2csc(NC(=O)COC(=O)CCc3nc4ccccc4s3)n2)cc1 | - | - | 131 | - | - | -
Cc1nc2scc(-c3ccccc3)c2c(=O)n1N=C1C=CC(=O)C=C1 | - | - | - | - | - | -
COc1cc(NC(=O)C2CC2)c(OC)cc1NC(=O)CCC(=O)NC1CCN(Cc2ccccc2)CC1 | - | - | - | - | - | -
CC(=O)n1nc(-c2ccccc2)nc1NCc1cccs1 | - | - | - | - | - | -
Cc1nc2ccc(S(=O)(=O)NCC(=O)Nc3cccc(F)c3)cc2s1 | - | - | - | - | - | -
Cc1ccc(N/N=C(\C#N)C(N)=S)cc1C | - | - | - | - | - | -
C#CCSc1nnc(-c2sc(-c3ccccc3)nc2C)n1C | - | - | - | - | - | -
Fc1ccc(-c2csc(-c3ccccn3)n2)cc1F | - | - | 140 | - | - | -
COc1ccc(-c2csc(Nc3ccc(C)cn3)n2)cc1OC | - | - | - | - | - | -
COc1ccc(C(=O)Nc2ccc(Cl)c(Cl)c2)c(OC)n1 | - | - | 130.9 | - | 4.63 | 136.4
c1ccc(-c2nccc(-c3ccco3)n2)nc1 | - | - | - | - | - | -
C/C(=N\NC(=O)c1ccc(Cl)cc1)c1ccc(N2CCOCC2)cc1 | - | - | - | - | - | -
Cc1ccc(C)c(NC(=S)c2ccccn2)c1 | - | - | - | - | 14.7 | -
O=C(CSC1=NCCS1)N1CCc2ccccc21 | - | - | - | - | 3.5 | -
N#Cc1c(NC(=O)c2cccnc2)sc2c1CCC2 | - | - | - | - | - | -
COc1ccc(N(CC(=O)Nc2ccccc2C(=O)NCCc2ccccc2)S(C)(=O)=O)cc1OC | - | - | - | - | - | -
SMILES | APP 5'UTR act | STAT1 blocker | STAT1 activator | STAT3 inh | NF-kB expr up | STAT3 activator
Cc1ccc(C)c2sc(N)nc12 | - | - | - | - | - | -
O=C1c2ccccc2C(=O)N1CCSc1nncs1 | - | - | - | - | - | -
O=C(C(=O)N1CCN(c2cccc(Cl)c2)CC1)c1c[nH]c2ccccc12 | - | - | - | - | - | -
CC(=O)Nc1ccc(C2Nc3ccccc3C(=O)N2C2CCCCC2)cc1 (stereo not given) | - | - | - | - | 3.4 | -
O=C(Nc1cccnc1)c1cccnc1 | - | - | - | - | - | -
COc1ccccc1NC(=O)CSc1nnc(-c2ccc(C)cc2)o1 | 180.7 | - | - | - | . | -
COC(=O)c1cc(NS(=O)(=O)c2ccc(NCc3cccnc3)c([N+](=O)[O-])c2)cc(C(=O)OC)c1 | - | - | - | - | - | -
COc1ccc(-n2nc([N+](=O)[O-])c(=NCCc3ccc(Cl)cc3)n2O)cc1 | - | - | - | - | - | -
CCOC(=O)c1sc(N(Cc2ccccc2)C(=O)COC(=O)c2ccccc2O)nc1C | - | - | - | - | - | -

Screening results: PubChem, several laboratories
